Source: PubChem (Johns Hopkins Ion Channel Center)
RGS4 pot = RGS4 potentiation or activation; 0.92% of 310,000 active; AID 463111; HEK293 M3R/inducible RGS4, carbachol calcium flux Fluo4; active compounds read low; B-score at 10 µM;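 active = B-score of the integrated calcium signal more than 4 SD below the library mean, with starting fluorescence not abnormally high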;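 also: negative B-score means reduced calcium response which marks RGS4 activation or potentiation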
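Material: Inducible-RGS4 HEK293 cells carrying M3 receptor; also added: carbachol at ECmax as muscarinic agonist stimulus; incubation: compound preincubation 20 min at room temperature before agonist; signal: Fluo4-AM (2 µM) calcium-flux fluorescence, kinetic read; measure: integrated calcium ratio converted to B score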
MrgX1 antag = human MrgX1 receptor antagonism, primary screen. B-score at 10 µM. Q96LB2. MRGX1-HEK293 calcium flux, Fluo-4, BAM8-22 antagonism; active compounds read low. 1.3% of 310,000 active;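 active = calcium-response B-score plate-corrected more than 3 library SD below zero, starting fluorescence within 5 deviations, no agonist response on first addition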;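 also: peak minus trough fluorescence over baseline after final BAM8-22 challenge near maximal dose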
Target sequence (Q96LB2 whole entry, looked up): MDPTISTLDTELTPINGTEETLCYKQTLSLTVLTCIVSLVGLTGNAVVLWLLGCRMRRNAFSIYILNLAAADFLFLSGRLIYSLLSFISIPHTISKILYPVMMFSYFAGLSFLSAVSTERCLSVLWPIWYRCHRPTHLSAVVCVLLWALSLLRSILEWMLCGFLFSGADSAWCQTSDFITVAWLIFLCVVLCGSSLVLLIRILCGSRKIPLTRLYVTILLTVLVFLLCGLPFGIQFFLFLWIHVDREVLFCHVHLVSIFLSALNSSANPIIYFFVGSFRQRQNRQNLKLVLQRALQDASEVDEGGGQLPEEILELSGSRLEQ
MrgX1 agonist = agonists of human MrgX1 receptor | MrgX1-HEK293 cells, Fluo-4 calcium fluorescence, agonist mode; active compounds read high | Q96LB2 | 0.44% of 310,000 active | B-score at 10 µM;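 active = calcium response B-score plate-corrected fluorescence ratio at least 3 library SD, with starting fluorescence B-score inside 5 SD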
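times = overnight plating, then 30 min 37 °C plus 30 min room-temperature dye loading | assay system = stable human MrgX1 HEK293 cell line | input = fifteen thousand cells per well | signal = kinetic calcium dye fluorescence, Fluo-4 NW | dosing = compound delivered in addition one of three | read-out = B-scored fluorescence response ratio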
RGS4 inh = human RGS4 inhibition. P49798. HEK293 M3R/RGS4 inducible, Fluo-4 calcium flux; active compounds read high; triggered by carbachol at its EC20. B-score at 10 µM. 0.45% of 310,000 active. AID 463165;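 active = B-score, a plate-corrected calcium signal, over three deviations above library mean, with baseline fluorescence within five deviations of library mean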;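 also: RGS4 expression induced by doxycycline in cells with stable M3 receptor; B-score is computed from the integrated fluorescence ratio over baseline after carbachol; higher B-score means a larger calcium signal and so more RGS4 inhibition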
Target sequence (P49798 whole entry, looked up): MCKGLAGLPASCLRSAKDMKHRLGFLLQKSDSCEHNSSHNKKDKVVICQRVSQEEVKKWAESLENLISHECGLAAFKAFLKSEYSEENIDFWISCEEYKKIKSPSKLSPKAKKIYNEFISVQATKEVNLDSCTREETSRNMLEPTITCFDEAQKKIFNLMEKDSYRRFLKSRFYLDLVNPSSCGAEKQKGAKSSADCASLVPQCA
MrgX1 allo act = allosterically activates human MrgX1 receptor signaling. B-score at 10 µM. 0.63% of 310,000 active. MrgX1-HEK293, Fluo-4 calcium flux, FDSS; active compounds read high;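 active = plate-corrected calcium response at least 3 library SD above typical, normal starting fluorescence, not activating the receptor alone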;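 also: compound read alongside a low EC10 to EC30 dose of BAM8-22 agonist; peak minus trough fluorescence over baseline measured at the second addition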
MrgX1 allo conf = reconfirmed allosteric activator of human MrgX1 receptor; shares compounds with MrgX1 allo act; MrgX1-HEK293, Fluo-4 calcium fluorescence, FDSS; activation (ratio percentage), % at 10 µM; 13% of 1,200 active; AID 602413;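 active = ratio at least 3 SD above the weak peptide control, stable starting fluorescence, no direct agonism earlier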;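 also: compound followed by low BAM8-22 agonist challenge near EC20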
MrgX1 antag conf = reconfirmed antagonist of human MrgX1 receptor signaling; AID 602420; remaining BAM8-22 calcium response % of control (active compounds read low), % at 10 µM; MrgX1-HEK293, BAM8-22 calcium flux, Fluo-4; active compounds read low; shares compounds with MrgX1 antag; 19% of 2,300 active;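 active = remaining agonist calcium response no higher than 100% minus 3 SD of agonist-only control wells, with starting fluorescence near control levels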;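 also: agonist BAM8-22 given at a near maximal EC90 to ECmax level; peak minus minimum fluorescence divided by baseline after agonist addition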
HEK293 Ca flux = MrgX1 antagonist counter-screen hit in parental HEK293 cells | shares compounds with MrgX1 antag | Fluo-4 calcium fluorescence, FDSS | fluorescence ratio F(max-min)/F0 at 10 µM | 2% of 4,000 active;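 active = duplicate-averaged calcium fluorescence ratio at least three times the standard deviation of buffer wells, a nonspecific response in parental cells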
HEK293 Ca counter = MrgX1 allosteric activator counter-screen hit in parental HEK293 cells; shares compounds with MrgX1 antag; parental HEK293 calcium flux, Fluo-4 fluorescence ratio; active compounds read high; fluorescence ratio F(max-min)/F0 at 10 µM; 0.4% of 4,000 active; AID 624114;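 active = calcium fluorescence ratio, averaged over duplicates, at least 3 SD of the buffer-well ratio, meaning a nonspecific response in receptor-free cells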;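 also: untransfected parental HEK293 lacking MrgX1 used as counterscreen for MrgX1 allosteric activators; fluorescence change taken during the second addition on a kinetic imager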
HEK293 Ca cntr2 = activity in parental HEK293 cells lacking MrgX1 receptor; Fluo-4 calcium fluorescence (FDSS); active compounds read high; fluorescence ratio F(max-min)/F0 at 10 µM; 8.7% of 4,000 active; shares compounds with MrgX1 antag;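 active = calcium fluorescence ratio at least three times the spread of buffer wells, meaning a non-specific response in parental cells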
Starred values were filed as active, the others as inactive; i = inactive; nt = not tested or not shown. An excerpt weighted towards active compounds, which were near 3.5% of everything screened.

SMILES | RGS4 pot | MrgX1 antag | MrgX1 agonist | RGS4 inh | MrgX1 allo act | MrgX1 allo conf | HEK293 Ca flux | HEK293 Ca counter | HEK293 Ca cntr2 | others
CCOC(=O)C1=C(CN2CCN(C(=O)c3ccco3)CC2)NC(=O)NC1c1ccc(Cl)cc1 (stereo not given) | i | i | i | i | i | nt | nt | nt | nt
Cc1cc(C)c(C#N)c(Sc2ccc(N)cc2)n1 | i | i | i | i | 11.9* | i | i | i | i
O=C1CCC2=C(CCCC2=O)N1 | i | i | i | i | 10* | i | i | i | i
CCOC(=O)C1C(=O)NC(N2CCCCC2)=NC1c1ccccc1 (stereo not given) | i | i | i | i | 8.86* | i | i | i | i
CCOc1ccc(-c2[nH]ncc2Oc2ccccc2OCC)c(O)c1 | i | i | i | i | 6.69* | i | i | i | i
COc1cc(NC(=O)CN2C(=O)CSc3ccc(S(=O)(=O)N4CCCC4)cc32)cc(OC)c1 | i | i | i | i | i | nt | nt | nt | nt
Cc1ccc(OCc2nnc(SC(C)C(=O)O)n2Cc2ccccc2)cc1 (stereo not given) | i | i | i | i | i | nt | nt | nt | nt
O=C(N/N=C/C1CC2C=CC1C2)c1ccccc1O (stereo not given) | i | i | i | i | i | nt | nt | nt | nt
CCOC(=O)c1ccc(Nc2nc(N)c3cc(OC)c(OC)cc3n2)cc1 | i | i | i | i | i | nt | nt | nt | nt
Cc1cc(C(=O)NCc2ccccc2Cl)n(-c2ccccc2)n1 | i | i | i | i | 9.32* | i | i | i | i
COCCN1C(=O)/C(=C/c2ccc(N3CCCC3)cc2C)SC1=S | i | i | i | i | 19.4* | i | 0.126* | i | 48*
Cc1cccc(NC2=Nc3ccccc3N3C2=Nc2c(c(C)nn2-c2ccccc2)C3c2ccc(O)c(O)c2)c1 (stereo not given) | i | i | i | i | i | nt | nt | nt | nt
CCCCOCCCN1CC(=O)N2C(C)c3[nH]c4ccccc4c3C[C@H]2C1=O (stereo not given in full) | i | i | i | i | 7.47* | i | i | i | i
CCOC(=O)c1ccc(OC)c(OC)c1Cl | i | i | i | i | i | nt | nt | nt | nt
COc1ccc(N(CC(=O)Nc2cc(OC)ccc2OC)S(C)(=O)=O)cc1 | i | i | i | i | i | nt | nt | nt | nt
O=C(NCc1ccccn1)c1cc(Cl)ccc1OCc1ccccc1 | i | i | i | i | 6.86* | i | i | i | i
CCOC(=O)CNC(=O)CSc1nc(-c2ccc(OC)cc2)ns1 | i | i | i | i | 11.9* | i | i | i | i
COc1c(Br)cc([N+](=O)[O-])c(OC)c1C(=O)NC(=O)Nc1nc(C)cc(C)n1 | i | i | i | i | i | nt | nt | nt | nt
C/C(=N\NC(=O)C1COc2ccccc2O1)c1ccc(N2CCOCC2)cc1 (stereo not given) | i | i | i | i | i | nt | nt | nt | nt
COc1ccc(/C(=C/Nc2cccc(Br)c2)C(C)=O)cc1OC | i | i | i | i | i | nt | nt | nt | nt
NC(=O)C1CCN(c2cc(Cl)nc(N)n2)CC1 | i | i | i | i | i | nt | nt | nt | nt
CCCCCCn1c(N2CCCC2)nc2c1c(=O)[nH]c(=O)n2C | i | i | i | i | 11.9* | 9.9%* | i | i | i
